Source: the RNAGym collection of RNA variant scans (doi:10.1002/anie.201605470)

B1: Osa-1-4 twister ribozyme (parent)
chain: CCGCCUAACACUGCCAAUGCCGGUCCCAAGCCCGGAUAAAAGUGGAGGGGGCGG

Variants of: B1
Experiment: self-cleavage, relative activity (ratio to wild type); higher = more cleavage; co-transcriptional
How it was run: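 For each read, cleavage status was taken from whether upstream sequence was present. The reads came from an Oryza sativa twister ribozyme of 54 nucleotides, whose DNA template was synthesised with 97 % wild-type base and 1 % of each other base at the 48 positions downstream of the cleavage site. The template was transcribed in vitro at 37 °C for 2 h with co-transcriptional self-cleavage, and the RNA was reverse-transcribed using a template-switching oligonucleotide, PCR-amplified and deep-sequenced. Relative activity is the fraction cleaved normalised to wild type.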

| Variant | self-cleavage |
| --- | --- |
| A41U G23U | 0.09 |
| G42A G54A | 0.76 |
| G42A G54C | 0.82 |
| G42A G54U | 0.8 |
| A41U G13A | 0.14 |
| A41U G13C | 0.03 |
| A41U G13U | 0.03 |
| G42C G44C | 0.19 |
| G42C G44A | 0.24 |
| G42C G44U | 0.11 |
| A41U G54C | 0.93 |
| A41U G54U | 0.99 |
| A41U G54A | 0.98 |
| A41G C25U | 0.16 |
| A41G C25A | 0.07 |
| A41G C25G | 0.06 |
| A41U G22C | 0.1 |
| A41U G22U | 0.85 |
| A41U G22A | 1 |
| A41G G35U | 0.51 |
| A41G G35A | 0.57 |
| A41G G35C | 0.15 |
| G42C G54U | 0.43 |
| G42C G54C | 0.3 |

| Variant | self-cleavage |
| --- | --- |
| G42C G54A | 0.26 |
| A41G G42C | 0.37 |
| A41G G42A | 0.72 |
| A41G G42U | 0.44 |
| A41G C14G | 0.14 |
| A41G C14A | 0.07 |
| A41G C14U | 0.24 |
| A41U C33A | 0.14 |
| A41U C33U | 0.81 |
| A41U C33G | 0.1 |
| A41U C32G | 0.18 |
| A41U C32U | 0.17 |
| A41U C32A | 0.1 |
| G42C G50C | 0.15 |
| G42C G50A | 0.14 |
| G42C G50U | 0.32 |
| G42C U24C | 0.05 |
| G42C U24G | 0.02 |
| G42C U24A | 0.05 |
| A41U C15A | 0.26 |
| A41U C15U | 0.56 |
| A41U C15G | 0.64 |
| G42C U37C | 0.34 |
| G42C U37G | 0.39 |

| Variant | self-cleavage |
| --- | --- |
| G42C U37A | 0.21 |
| A41G G50A | 0.34 |
| A41G G50U | 0.91 |
| A41G G50C | 0.77 |
| A41U U24G | 0.02 |
| A41U U24C | 0.27 |
| A41U U24A | 0.22 |
| G42C U18A | 0.23 |
| G42C U18C | 0.21 |
| G42C U18G | 0.32 |
| A41U U43A | 0.81 |
| A41U U43G | 0.32 |
| A41U U43C | 0.33 |
| G42A G47U | 0.07 |
| G42A G47A | 0.08 |
| G42A G47C | 0.07 |
| A41G U24A | 0.07 |
| A41G U24G | 0.04 |
| A41G U24C | 0.07 |
| A41C U18C | 0.8 |
| A41C U18G | 0.85 |
| A41C U18A | 0.92 |
| A41U G42U | 0.15 |
| A41U G42C | 0.2 |

| Variant | self-cleavage |
| --- | --- |
| A41U G42A | 0.35 |
| G42A U12C | 0.1 |
| G42A U12G | 0.09 |
| G42A U12A | 0.15 |
| A41G A7U | 0.08 |
| A41G A7G | 0.14 |
| A41G A7C | 0.05 |
| A41G G23U | 0.06 |
| A41G G23C | 0.07 |
| A41G G23A | 0.12 |
| A41U C9G | 0.79 |
| A41U C9U | 0.78 |
| A41U C9A | 0.42 |
| A41G U43G | 0.16 |
| A41G U43C | 0.13 |
| A41G U43A | 0.21 |
| A41G G47C | 0.07 |
| A41G G47U | 0.08 |
| A41G G47A | 0.1 |
| A41U G19C | 0.24 |
| A41U G19U | 0.35 |
| A41U G19A | 0.94 |
| A41G C21A | 0.22 |
| A41G C21U | 0.75 |

| Variant | self-cleavage |
| --- | --- |
| A41G C21G | 0.13 |
| G42A G48A | 0.06 |
| G42A G48C | 0.06 |
| G42A G48U | 0.05 |
| G42C U43C | 0.11 |
| G42C U43A | 0.1 |
| G42C U43G | 0.09 |
| A41G U37A | 0.86 |
| A41G U37C | 0.59 |
| A41G U37G | 0.87 |
| A41U G45C | 0.06 |
| A41U G45U | 0.12 |
| A41U G45A | 0.25 |
| A41G G22A | 0.48 |
| A41G G22C | 0.05 |
| A41G G22U | 0.27 |
| A41U C31G | 0.13 |
| A41U C31U | 0.94 |
| A41U C31A | 0.04 |
| A41G | 0.84 |
| A41U | 1.02 |
| A41G C33U | 0.12 |
| A41G C33G | 0.1 |
| A41G C33A | 0.07 |

| Variant | self-cleavage |
| --- | --- |
| A41G C31A | 0.04 |
| A41G C31U | 0.17 |
| A41G C31G | 0.11 |
| A41G C9G | 0.22 |
| A41G C9U | 0.11 |
| A41G C9A | 0.08 |
| G42A G45A | 0.08 |
| G42A G45C | 0.05 |
| G42A G45U | 0.05 |
| A41G G51C | 0.09 |
| A41G G51A | 0.41 |
| A41G G51U | 0.12 |
| G42U G44A | 0.35 |
| G42U G44C | 0.26 |
| A41G G49U | 0.07 |
| A41G G49A | 0.08 |
| A41G G49C | 0.06 |
| G42C G49A | 0.06 |
| G42C G49U | 0.05 |
| G42C G49C | 0.07 |
| A41C U24C | 0.1 |
| A41C U24A | 0.13 |
| A41C U24G | 0.03 |
| A41U G47C | 0.11 |

| Variant | self-cleavage |
| --- | --- |
| A41U G47U | 0.25 |
| A41U G47A | 0.27 |
| G42C G45U | 0.05 |
| G42C G45A | 0.06 |
| G42C G45C | 0.06 |
| A41U U37G | 1.02 |
| A41U U37C | 1.03 |
| A41U U37A | 0.98 |
| A41G C15U | 0.22 |
| A41G C15A | 0.18 |
| A41G C15G | 0.28 |
| G42A U18C | 0.44 |
| G42A U18A | 0.71 |
| G42A U18G | 0.66 |
| A41U C25A | 0.1 |
| A41U C25U | 0.91 |
| A41U C25G | 0.11 |
| A41G G54C | 0.8 |
| A41G G54U | 0.82 |
| A41G G54A | 0.81 |
| G42C U12G | 0.06 |
| G42C U12C | 0.08 |
| G42C U12A | 0.09 |
